# Data as given in ChEMBL document CHEMBL4017489, “Design, Synthesis, and Evaluation of New Selective NM23-H2 Binders as c-MYC Transcription Inhibitors via Disruption of the NM23-H2/G-Quadruplex Interaction” (J Med Chem, 2017).
# Calls of active or inactive are those of the source. No cut-off for these calls is given here.
# How the values were obtained:
# SiHa [1] = test: Cell cycle arrest in human SiHa cells assessed as accumulation at S phase at 2 uM after 48 hrs by propidium iodide staining based flow cytometry (reference value: 13 %); assay type: functional
# How it was run: (§1)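 SiHa cells (2.0 × 10^5 per well) plated 24 h, then exposed to 2 μM compound or left untreated for 3, 6, 9, 12, 24, 36 or 48 h. Cells washed in PBS, fixed overnight in ice-cold 70% ethanol, treated with 20 μg/mL RNase A for 30 min at 37 °C, stained with PI, and read by flow cytometry at 488 nm. Phase percentages compared with untreated control; at least three experiments.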
# SiHa [2] = test: Cell cycle arrest in human SiHa cells assessed as accumulation at sub-G1 phase at 2 uM after 24 hrs by propidium iodide staining based flow cytometry relative to control; assay type: functional; how it was run: as §1
# [3] = target: Nucleoside diphosphate kinase B (Homo sapiens, UniProt P22392, H118F); test: Binding affinity to N-terminal NT-647-NHS labeled NM23-H2 H118F mutant (unknown origin) after 30 mins by MST analysis
# Nucleoside diphosphate kinase B (Homo sapiens, UniProt P22392, H118F), sequence (P22392 whole entry H118F): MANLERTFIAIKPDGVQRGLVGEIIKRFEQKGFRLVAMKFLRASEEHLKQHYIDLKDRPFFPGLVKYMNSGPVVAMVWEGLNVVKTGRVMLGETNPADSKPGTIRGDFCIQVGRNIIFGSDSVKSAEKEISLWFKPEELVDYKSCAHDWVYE
# [4] = Cell cycle arrest in mouse primary mesangial cells at 2 uM after 9 to 48 hrs by propidium iodide staining based flow cytometry method
# [5] = Binding affinity to biotin-labeled 18-mer duplex DNA hairpin (unknown origin) at 40 uM after 30 mins by SPR analysis
# SiHa [6] = test: Antitumor activity against human SiHa cells xenografted in BALB/C nude mouse assessed as tumor weight at 2.5 mg/kg, ip administered daily after 3 weeks (reference value: 511.6 mg); assay type: functional
# SiHa [7] = test: Cell cycle arrest in human SiHa cells assessed as accumulation at G0/G1 phase at 2 uM after 48 hrs by propidium iodide staining based flow cytometry (reference value: 48 %); assay type: functional
# How it was run: (§2)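 SiHa cells plated 24 h, treated at 2 μM for 3–48 h; fixed in ice-cold 70% ethanol overnight, RNase A 20 μg/mL 37 °C 30 min, PI-stained, flow cytometry at 488 nm; phase percentages quantified; at least three experiments.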
# SiHa [8] = test: Induction of apoptosis in human SiHa cells assessed as necrotic cells at 1 uM after 48 hrs by Annexin V-FITC/propidium iodide based flow cytometric analysis (reference value: 0.3%); assay type: functional
# [9] = Binding affinity to biotin-labeled Pu22 c-myc G-quadruplex DNA (unknown origin) at 40 uM after 30 mins by SPR analysis
# SiHa [10] = test: Induction of apoptosis in human SiHa cells assessed as necrotic cells at 0.5 uM after 48 hrs by Annexin V-FITC/propidium iodide based flow cytometric analysis (reference value: 0.3%); assay type: functional
# SiHa [11] = test: Cell cycle arrest in human SiHa cells assessed as accumulation at G2/M phase at 2 uM after 24 hrs by propidium iodide staining based flow cytometry (reference value: 39 %); assay type: functional; how it was run: as §2
# [12] = target: T1, Nucleoside diphosphate kinase B (Homo sapiens, UniProt P22392); test: Binding affinity to NM23-H2 in human SiHa cells assessed as decrease in NM23-H2 to c-myc G-quadruplex DNA interaction after 9 hrs by Chromatin immunoprecipitation assay; assay type: cell-based
# T1 sequence (P22392 whole entry, the tested form may be a part): as the sequence (P22392 whole entry H118F) above, with F118H counted along it
# How it was run: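 SiHa cells treated 9 h; chromatin immunoprecipitated overnight at 4 °C with anti-NM23-H2 (3 μg), rabbit IgG control; c-MYC promoter fragment PCR-amplified, gel bands normalized to input, untreated set 100%; three repeats.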
# SiHa [13] = test: Cell cycle arrest in human SiHa cells assessed as accumulation at S phase at 2 uM after 24 hrs by propidium iodide staining based flow cytometry (reference value: 13 %); assay type: functional; how it was run: as §1
# SiHa [14] = test: Antitumor activity against human SiHa cells xenografted in BALB/C nude mouse assessed as tumor growth inhibition at 2.5 to 5 mg/kg, ip administered daily; assay type: functional, organism-based; settings: TDE = time-dependent effect
# How it was run: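 SiHa cells implanted in the right armpit of BALB/C-nu/nu mice. At a tumour size of about 50 mm3, mice were randomised (n = 8/group) to vehicle, 2.5 or 5.0 mg/kg compound, or doxorubicin 1.0 mg/kg, given ip daily for 3 weeks. Tumour volume was followed, then tumours were excised and weighed and body weight recorded. Mean ± SEM, t test against vehicle.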
# [15] = target: T1, Nucleoside diphosphate kinase B; test: Binding affinity to NM23-H2 in human SiHa cells assessed as disruption of protein interaction with c-myc G-quadruplex DNA by measuring decrease in c-MYC mRNA level after 9 hrs by RT-PCR analysis; assay type: cell-based
# How it was run: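 SiHa cells treated at 0, 0.5, 1.0, 2.0 μM for 9 h; TRIzol RNA, 1.5 μg reverse-transcribed with oligo(dT); semiquantitative PCR, 30 cycles, 58 °C annealing; bands normalized to β-actin, untreated 100%; three repeats.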
# [16] = tested on: Nucleoside diphosphate kinase B (Homo sapiens), P22392 [F60A]; test: Binding affinity to NM23-H2 F60A mutant (unknown origin) up to 50 uM by SPR analysis
# Nucleoside diphosphate kinase B (Homo sapiens), P22392 [F60A], sequence (P22392 whole entry F60A): as the sequence (P22392 whole entry H118F) above, with F60A, F118H counted along it
# SiHa [17] = test: Cell cycle arrest in human SiHa cells assessed as accumulation at S phase at 2 uM after 6 hrs by propidium iodide staining based flow cytometry (reference value: 13 %); assay type: functional; how it was run: as §1
# SiHa [18] = test: Cell cycle arrest in human SiHa cells assessed as accumulation at G0/G1 phase at 2 uM after 12 hrs by propidium iodide staining based flow cytometry (reference value: 48 %); assay type: functional; how it was run: as §2
# SiHa [19] = test: Induction of apoptosis in human SiHa cells assessed as increase in cleaved PARP level after 48 hrs by Western blot analysis; assay type: functional, cell-based
# How it was run: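 SiHa cells treated with 0, 0.5, 1.0 or 2.0 μM for 48 h and lysed for total protein. Caspase-3, cleaved caspase-3, PARP and cleaved PARP detected by Western blot (30 μg protein, 10% SDS-PAGE, HRP chemiluminescence). Bands quantified by densitometry; at least three experiments.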
# Mus musculus = test: Toxicity in BALB/C nude mouse xenografted with human SiHa cells assessed as change in body weight at 2.5 to 5 mg/kg, ip administered daily after 3 weeks; assay type: organism-based; settings: in vivo, 504 h
# How it was run: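 SiHa cells implanted in the right armpit of BALB/c nu/nu mice. At approximately 50 mm3, mice randomized (n = 8/group) to vehicle, compound 2.5 or 5.0 mg/kg, or doxorubicin 1.0 mg/kg, given ip daily for 3 weeks. Body weight and signs of pain, distress or discomfort monitored; tumors excised and weighed. Data given as mean ± SEM, t test against vehicle.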
# SiHa [20] = test: Induction of apoptosis in human SiHa cells assessed as late apoptotic cells at 2 uM after 48 hrs by Annexin V-FITC/propidium iodide based flow cytometric analysis (reference value: 0.7 %); assay type: functional
# SiHa [21] = test: Antitumor activity against human SiHa cells xenografted in BALB/C nude mouse assessed as tumor growth inhibition at 5 mg/kg, ip administered daily after 3 weeks relative to control; assay type: functional; settings: 504 h, read-out: TGI
# SiHa [22] = test: Cell cycle arrest in human SiHa cells assessed as accumulation at G0/G1 phase at 2 uM after 6 hrs by propidium iodide staining based flow cytometry (reference value: 48 %); assay type: functional; how it was run: as §2
# SiHa [23] = test: Induction of apoptosis in human SiHa cells assessed as early apoptotic cells at 1 uM after 48 hrs by Annexin V-FITC/propidium iodide based flow cytometric analysis (reference value: 1.4 %); assay type: functional
# SiHa [24] = test: Cell cycle arrest in human SiHa cells assessed as accumulation at G2/M phase at 2 uM after 36 hrs by propidium iodide staining based flow cytometry (reference value: 39 %); assay type: functional; how it was run: as §1
smiles,measurement,setting,value
CN(C)CCCNc1cc2nc3n(c(=O)c2cc1F)CC/C3=C\c1ccc(OCc2ccccc2)cc1O,Activity,SiHa [1],0%
same,Activity,SiHa [2],64%
same,Kd,[3],7.7 µM
same,Activity,[4],Non-Toxic
same,Activity,[5],inactive
same,Activity,SiHa [6],265.9 mg
same,Activity,SiHa [7],0%
same,Activity,SiHa [8],1.3%
same,Activity,[9],inactive
same,Activity,SiHa [10],0.3%
same,Activity,SiHa [11],8%
same,Activity,[12],Dose-dependent effect
same,Activity,SiHa [13],6%
same,TGI,SiHa [14],Tde
same,Activity,[15],Dose-dependent effect
same,Activity,[16],inactive
same,Activity,SiHa [17],12%
same,Activity,SiHa [18],54%
same,Activity,SiHa [19],Dose-dependent effect
same,Activity,Mus musculus,Non-Toxic
same,Activity,SiHa [20],90.3%
same,inhibition in vivo at 5 mg/kg,SiHa [21],64.8%
same,Activity,SiHa [22],62%
same,Activity,SiHa [23],80.7%
same,Activity,SiHa [24],0%
